The text below walks through data of ChEMBL document CHEMBL1157263, “Cytotoxic diacetylenic spiroketal enol ethers from Plagius flosculosus” (J Nat Prod, 2006).

Usually IC50 stands for the concentration that inhibits the measured activity by half. A high value points to weaker potency.

Holding throughout (assay type): functional, cell-based
For test [1], the system named is Jurkat. The experiment in a line: Cytotoxicity against human Jurkat T cells after 20 hrs by WST1 assay. The method in brief: (§1)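 WST-1 cell viability read-out after 2.5, 20 and 72 h exposure; compounds tested over 0.5 to 80 µM. Cells: CD4+ Jurkat T-cells (ATCC TIB-152), Bcl-2-transfected Jurkat, and HL-60 (ATCC CCL-240). Maximal standard deviation 10% (absolute).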
On the technique in general: Tetrazolium assays rely on reduction of a dye to a coloured formazan, in cell work by metabolically active cells.

For test [2], the system named is Jurkat. In words: Cytotoxicity against human Jurkat T cells overexpressing Bcl2 after 20 hrs by WST1 assay. The essentials:
as §1

Test [3] deals with HL-60. In words: Cytotoxicity against human HL60 after 20 hrs by WST1 assay. The following applies: HL-60, 20 h. The essentials: as §1
Test [4] deals with HL-60. In words: Induction of apoptosis in human HL60 cells by FACS. The essentials: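 HL-60 cells (10^6 per sample) exposed 24 h, washed in cold PBS with 1% bovine calf serum and spun at 200g, 4 °C. Staining with annexin V-FITC (2 µg/mL) in HEPES binding buffer, pH 7.4, 10 min on ice in the dark, then 1 µg PI per tube. Flow cytometry within 20 min; annexin V-FITC-positive cells in the gated population scored apoptotic. Taxol 500 nM positive control, untreated negative control.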
In general terms: Flow cytometry measures light scatter and fluorescence of single cells or particles in a stream.

Consider `CC#CC#C/C=C1/O[C@@]2(OC=C[C@H]2OC(C)=O)[C@@H](O)[C@@H]1Cl` [FLOSCULIN A], for which the IC50 amounted to 13.2 µM in the test on Jurkat [1], 19.1 µM with Jurkat [2] and 18.9 µM with HL-60 [3].
Taken in the same sequence, the figures for `CC#CC#C/C=C1\C=C[C@@]2(CCCO2)O1` were 11.2 µM, 14.1 µM and 16.2 µM.
As for `CC#CC#C/C=C1/C=C[C@@]2(CC=CO2)O1`, the IC50 stood at 3.8 µM in the test on Jurkat [1], 7.2 µM in the test with Jurkat [2] and 5.6 µM with HL-60 [3].
For `CC#CC#C/C=C1\C=CC2(CCC(OC)O2)O1` (racemic) [FLOSCULIN B] the same measures were 15.2 µM, 19.2 µM and 18.3 µM.
For `CC#CC#C/C=C1\C=C[C@@]2(CC=CO2)O1` the same measures were 4.7 µM, 8.4 µM and 6.1 µM.
For `CC#CC#C/C=C1\C=C[C@]2(OC=CC2OC(C)=O)O1` (stereo partly drawn), the Activity entry with HL-60 [4] is “Dose-dependent effect”. Besides, the IC50 came to 6.4 µM with Jurkat [1], 6.9 µM with Jurkat [2] and 4 µM in the test on HL-60 [3].
For `CC#CC#C/C=C1/C=CC2(CCC(OC)O2)O1` (racemic) [FLOSCULIN C], the IC50 in the test on Jurkat [1] was determined as 10.8 µM; in the test on Jurkat [2], 16.9 µM; in the test with HL-60 [3], 16.7 µM.
For the compound `C=C1C(=O)O[C@@H]2C[C@@H](C)[C@@H]3C=CC(=O)[C@@]3(C)[C@@H](O)[C@H]12` [HELENALIN], the IC50 with Jurkat [1] amounted to 0.46 µM; in the test with HL-60 [3], 0.7 µM.
For `CC#CC#C/C=C1/C=C[C@]2(OC=CC2OC(C)=O)O1` (stereo partly drawn), in the test with HL-60 [4], the Activity entry is “Dose-dependent effect”. In addition, the results for the half-maximal inhibitory concentration (IC50) in the test with Jurkat [1], with Jurkat [2] and with HL-60 [3] were 4.1 µM, 5.2 µM and 4.2 µM, respectively.
